Compound activity deposited in PubChem BioAssay by several laboratories.
TbHK1 inh = T. brucei hexokinase 1 inhibition. recombinant TbHK1, G6PDH-coupled NADH A340. inhibition, % at 10 µM. 0.11% of 220,000 active. AID 1430;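 active = inhibition of 50% or more in the single-dose primary screen; inactive = inhibition below 50%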
Hck Nef HTS = human Hck-Nef kinase inhibition. 0.68% of 220,000 active. inhibition, % at 20 µM. P08631. Recombinant Hck-YEEI plus Nef, Z-Lyte FRET kinase assay. AID 463187;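 active = Hck-Nef kinase inhibition above about 50%, limit read from the data; inactive = inhibition below that limit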;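 note: 0% = DMSO with Hck plus Nef and 100% = Hck alone without Nef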
Target sequence (P08631 whole entry, looked up): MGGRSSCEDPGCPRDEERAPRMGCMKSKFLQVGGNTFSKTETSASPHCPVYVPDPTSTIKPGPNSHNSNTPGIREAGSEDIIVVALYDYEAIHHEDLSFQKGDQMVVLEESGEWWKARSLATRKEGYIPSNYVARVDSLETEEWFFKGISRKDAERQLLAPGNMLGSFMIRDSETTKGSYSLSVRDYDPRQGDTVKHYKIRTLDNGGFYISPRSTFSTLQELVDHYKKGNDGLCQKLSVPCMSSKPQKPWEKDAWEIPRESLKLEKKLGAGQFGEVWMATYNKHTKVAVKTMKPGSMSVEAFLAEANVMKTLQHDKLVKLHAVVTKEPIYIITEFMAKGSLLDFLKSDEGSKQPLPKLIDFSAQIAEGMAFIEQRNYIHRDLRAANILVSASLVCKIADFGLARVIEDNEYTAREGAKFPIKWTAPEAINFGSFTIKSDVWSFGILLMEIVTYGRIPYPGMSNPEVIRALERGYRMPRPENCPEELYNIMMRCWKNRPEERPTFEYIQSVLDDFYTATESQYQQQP
Runt-SMMHC FRET = blocks binding of human RUNX1 Runt domain to CBFb-SMMHC; Q01196+Q13951; Cerulean-Runt/Venus-CBFb-SMMHC FRET ratio 530/480, 1 h; inhibition, % at 20 µM; 0.74% of 220,000 active; AID 1434;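 active = mean inhibition across duplicate retests at 20 µM reaching about 50%, limit read from the data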;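 note: 0% = DMSO wells and 100% = wells with excess untagged CBFb-SMMHC; inhibitors lower the FRET ratio by blocking Runt binding to CBFb-SMMHC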
RanGTP-Impb inh = disruptors of Ran-importin-beta complex formation – biochemical, FRET, CFP-Ran, YFP-importin-beta, homogeneous, primary screen; cell-free CFP-Ran/YFP-importin-beta FRET ratio; 1.1% of 300,000 active; inhibition, % (concentration not given with the values); AID 2216;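 active = more than half of the replicate wells show a fall in the fluorescence ratio signal beyond about 16%, limit read from the data, passing the limit was not always enough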;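 note: 0% = DMSO wells and 100% = Ran loaded with GDP instead of GTP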
Runt-CBFb FRET = Runt domain-CBFb interaction inhibition. Q01196+Q13951. Cerulean-Runt/Venus-CBFb FRET ratio 530/480, 1 h. inhibition, % at 20 µM. 0.46% of 220,000 active. AID 1496;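 active = inhibition over about 50% at 20 µM in the single-dose screen, limit read from the data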;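 note: 0% = DMSO wells and 100% = excess unlabeled CBFb competitor control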
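test system = Cerulean-tagged RUNX1 Runt domain (FRET donor) fusion protein | reagent = Venus-CBFb binding partner, 100 nM | incubation = protein complex preformed 1 h, compound exposure 1 h, room temperature, dark | detection = FRET fluorescence | read-out basis = loss of energy transfer signal | controls = 5 µM unlabeled CBFb as full-inhibition high control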
An asterisk follows results filed as active; ? = inconclusive; · = not tested or not shown. A selection: hits, their analogues and other compounds. The true share with any hit is near 1.9%.

SMILES | TbHK1 inh | Hck Nef HTS | Runt-SMMHC FRET | RanGTP-Impb inh | Runt-CBFb FRET
CS(=O)(=O)NCCSc1cc(C(F)(F)F)nc2ccccc12 | -14.6 | 10.8 | -0.9 | ? | 0.3
CC(=O)c1c(N2CCN(C)CC2)nc(=S)n(Cc2ccccc2)c1C | -10.6 | 5.9 | 82.9* | ? | 62.5*
Cc1cc(-n2ccnc2)n2c(nc3ccccc32)c1C#N | -17.4 | 6.1 | 47.5 | 2.8 | 36.7
Cc1cc(C)c2c(n1)nn1c(NCCOCCO)cc(C)nc21 | -24.4 | 50.8* | 71.5* | 38.1* | 28.3
N#CC1=C(N)Oc2n[nH]c(-c3ccccc3)c2C1c1cccnc1 (centres undefined) | -4.5 | 3.3 | -0.7 | 2.0 | -0.2
CCOC(=O)c1cc2c(=O)n3ccccc3nc2n(CCOC)c1=NC(=O)c1ccncc1 | -14.5 | 47.5 | 62.6* | 96.1* | 62.5*
Fc1cccc(Nc2ncnc3[nH]ncc23)c1 | 2.4 | 41.7 | -4.5 | 0.7 | -0.7
COc1ccc(/C=C2/SC(=S)N(c3ccc(S(=O)(=O)Nc4nccs4)cc3)C2=O)cc1 | 21.2 | 59.2* | -20.9 | -5.6 | -9.8
CC(C)C[C@H](NC(=O)C1CCN(S(=O)(=O)c2ccccc2)CC1)C(=O)NCc1ccccn1 | · | · | · | 2.4 | ·
COc1ccc(CCNC(=O)CSc2nc3[nH]ncc3c(=O)n2-c2ccc(C)c(Cl)c2)cc1OC | 1.5 | 6.4 | -8.2 | 3.2 | -5.6
COc1ccc(CCNC(=O)c2cccnc2Cl)cc1OC | · | · | · | -1.3 | ·
COc1ccc(N2CCN(C(=O)c3c(C)nn(-c4ccccc4)c3C)CC2)cc1 | 37.9 | 0.5 | -5.4 | -0.2 | -1.5
CCOc1cc(N2CCOCC2)c(OCC)cc1NC(=O)c1ccccc1C | 5.2 | 8.5 | -0.2 | -0.2 | 0.5
COCCNC(=O)c1c(N)n(-c2ccccc2)c2nc3ccccc3nc12 | -7.3 | 33.0 | 42.1 | 90.1* | 88.0*
CC(C)CNC(=O)c1cc(=O)[nH]c2ccc(S(=O)(=O)Nc3ccc(F)cc3)cc12 | · | · | · | 0.3 | ·
Cc1ccc(SCC(=O)Nc2cccc(-c3nnc(-c4ccco4)o3)c2)cc1 | 6.0 | 2.4 | 3.4 | 1.9 | -3.0
Cc1ccc(N(C(=O)c2snc(C(N)=O)c2N)C(C(=O)NCCC(C)C)c2ccco2)cc1 (centres undefined) | -5.7 | 74.8* | 9.2 | -0.6 | -3.0
CCOC(=O)/C(C#N)=C/c1c(N2CCN(CC)CC2)nc2c(C)cccn2c1=O | · | · | · | 98.8* | ·
CCc1cccc(CC)c1NC(=S)Nc1ccccc1 | -7.5 | -5.1 | 2.1 | 0.4 | -0.5
CCOC(=O)c1cc2c(=O)n3ccccc3nc2n(CCOC)c1=NC(=O)c1c(-c2c(F)cccc2Cl)noc1C | 4.4 | 38.8 | 86.3* | · | 68.3*
COCCNC(=O)/C(C#N)=C/c1c(N2CCN(c3ccccc3)CC2)nc2c(C)cccn2c1=O | · | · | · | 29.1* | ·
CCCCN1C(=O)/C(=C/C=C2\Oc3ccccc3N2CC)SC1=S | -3.6 | 23.6 | -46.9 | -5.9 | 3.7
O=c1oc2c(CN3CCOCC3)c(O)ccc2c2c1CCCC2 | -19.7 | 54.2* | 66.2* | 33.3* | 41.5
CCN(C)c1ccc(/C=N\n2nnnc2N)cc1 | -14.9 | 54.2* | 53.9* | -1.0 | 20.6
COc1cccc(N2CCN(C(=O)c3cccn4c(=O)c5c(C)c(C)sc5nc34)CC2)c1 | -1.5 | -10.9 | -23.6 | -1.1 | ·
SMILES | TbHK1 inh | Hck Nef HTS | Runt-SMMHC FRET | RanGTP-Impb inh | Runt-CBFb FRET
Cc1ccc(-n2c(O)c(/C=N/Nc3ccc(S(=O)(=O)N4CCOCC4)cc3[N+](=O)[O-])c3ccccc3c2=O)c(C)c1 | -15.7 | 21.0 | -1.5 | 5.5 | 1.3
CC(C)N1CCc2c(sc(NC(=O)c3ccc(C(=O)c4ccccc4)cc3)c2C(N)=O)C1 | · | · | · | 63.5* | ·
N=C1/C(=C/c2ccc(-c3cccc(C(=O)O)c3)o2)C(=O)N=C2SC(CC(=O)N3CCOCC3)=NN12 | · | · | · | -1.7 | ·
CCC(NC(=O)OCc1ccccc1)C(=O)Oc1ccc2ccc(=O)oc2c1 (centres undefined) | · | · | · | 21.5* | ·
Nc1cccc2c1C(=O)N(C(=O)c1cccc(S(=O)(=O)N3CCCCCC3)c1)C2=O | -1.7 | -18.8 | 61.6* | 18.9* | 12.4
CC1CN(CC(=O)NCc2ccc(Cl)cc2)CC(C)O1 (centres undefined) | · | · | · | -3.4 | ·
CCOCCCn1c(=N)c(C(N)=S)cc2c(=O)n3cccc(C)c3nc21 | -17.6 | 19.4 | · | 173.3* | 17.8
O=C(NCC(c1ccco1)N1CCc2ccccc2C1)c1ccc(Br)cc1 (centres undefined) | · | · | · | -0.2 | ·
COc1cc(C2NC(=O)CCC2[N+](=O)[O-])cc(Br)c1OC (centres undefined) | · | · | · | -3.4 | ·
CC(=O)Nc1sc2c(c1-c1nc3ccccc3s1)CCN(C(C)C)C2 | -19.0 | -36.9 | 85.4* | · | 23.7
CC(C)N1CCc2c(sc(NC(=O)c3ccc4ccccc4c3)c2C(N)=O)C1 | · | · | · | 147.7* | ·
Cn1cc(/C=N/NC(=O)c2cc3cc(Br)ccc3o2)c2ccccc21 | -7.3 | 26.7 | -35.1 | 5.4 | -25.2
Cc1cccn2c(=O)c(/C=C(\C#N)C(=O)NCc3ccccc3)c(N3CCC(C(N)=O)CC3)nc12 | -20.5 | 6.3 | 89.2* | 2.7 | 147.5*
Cc1ccc(S(=O)(=O)N(C)C)cc1NC(=O)COC(=O)Cc1ccsc1 | · | · | · | 2.6 | ·
CC(C)c1ccc(N(CC(=O)N2CCN(Cc3ccccc3)CC2)S(C)(=O)=O)cc1 | · | · | · | 2.3 | ·
Cc1cc(C(=O)CN2C(=O)c3cccc(N)c3C2=O)c(C)n1Cc1cccs1 | -7.3 | 1.8 | 61.6* | 66.4* | 19.1
CCN(CC)c1ccc(/C=N/NC(=O)c2ccoc2C)cc1 | -64.4 | 60.6* | 20.9 | -2.3 | 7.9
COc1ccccc1NC1=CC(=O)CC(c2ccccc2)C1 (centres undefined) | -11.2 | 2.7 | 6.2 | 55.3* | 2.4
Cc1ccc2nc3c(cc2c1)c(NC(=O)C(C)(C)C)nn3CC(C)C | · | · | · | 44.5* | ·
O=c1/c(=C/c2ccc(O)c([N+](=O)[O-])c2)sc2nc3ccccc3n12 | 78.1* | 36.3 | 1.9 | · | -0.9
CC(C)N1CCc2c(sc(NC(=O)c3ccco3)c2C(N)=O)C1 | · | · | · | 101.2* | ·
CC1(C)CC(NCCN2CCN(C3=CC(=C(C#N)C#N)CC(C)(C)C3)CC2)=CC(=C(C#N)C#N)C1 | -5.7 | 19.6 | -26.9 | -2.2 | -11.7
O=c1oc2c(CN3CCOCC3)c(O)c(Cl)cc2c2c1CCCC2 | -12.9 | 79.7* | 41.9 | 85.3* | 104.6*
O=c1oc2c(CN3CCOCC3)c(O)ccc2c2ccccc12 | -13.7 | -2.0 | -13.5 | -5.5 | ·
CCOC(=O)c1cc2c(=O)n3ccccc3nc2n(CCCOC)c1=NC(=O)c1cccnc1 | -6.0 | 19.5 | 87.6* | 46.0* | 133.3*
SMILES | TbHK1 inh | Hck Nef HTS | Runt-SMMHC FRET | RanGTP-Impb inh | Runt-CBFb FRET
COc1ccc(C2(C)NC(=O)N(CC(=O)Nc3ccc(Br)c(C)c3)C2=O)cc1OC (centres undefined) | · | · | · | 21.3* | ·
Cc1cccn2c(=O)c3cc(C(N)=S)c(=N)n(CCCOC(C)C)c3nc12 | -10.2 | 26.6 | 65.3* | 173.9* | 56.8*
Cc1cc(=O)[nH]c(-c2cccnc2)n1 | -3.7 | 21.3 | -5.0 | 22.1* | -1.3
COc1ccc(OCC(=O)OC(C)CN2CCCCC2)cc1 (centres undefined) | · | · | · | 1.9 | ·
O=C(CN1CCN(Cc2ccc3c(c2)OCO3)CC1)N1CCc2[nH]c3ccccc3c2C1 | -1.0 | 2.6 | -10.5 | 32.0* | -6.2
CCOC(=O)c1c(NC(=O)c2ccccc2Cl)sc2c1CCc1ccccc1-2 | -5.8 | 10.8 | 9.4 | 1.2 | 36.5
